According to ChEMBL document CHEMBL2176896, “Phthalazine derivatives containing imidazole rings behave as Fe-SOD inhibitors and show remarkable anti-T. cruzi activity in immunodeficient-mouse mode of infection” (J Med Chem, 2012):
Calls of active or inactive are those of the source. No cut-off for these calls is given here.

Assays:
[1] = tested on: Trypanosoma cruzi; assay: (§1) Antitrypanosomal activity against Trypanosoma cruzi IRHOD/VO/2008/SN3 metacyclic forms infected in BALB/c mouse model of acute Chagas disease assessed as reduction parasitemia at 15 mg/kg/day, ip administered for 5 consecutive days starting on day 7 post infection until day 12 post infection and measured on day 40 post infection; format: functional; design: scale not given: the % may be the effect or the level left; conditions: route intraperitoneal
Procedure, shortened: (§2)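 Groups of six female BALB/c mice (6–8 weeks, 25–30 g) inoculated ip with 5 × 10^5 metacyclic trypomastigotes. Dosed ip at 5 or 15 mg/kg/day on days 7–12 pi; untreated infected controls. Mandibular-vein blood (5 μL in 495 μL PBS) counted every 3 days for 40 days in a Neubauer chamber, as parasites/mL.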

[2] = Inhibition of Trypanosoma cruzi IRHOD/VO/2008/SN3 epimastigotes Iron superoxide dismutase by spectrophotometry
Procedure, shortened: (§3)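 Enzyme from sonicated parasites in STE buffer, pH 7.8, or human erythrocyte CuZn-SOD. Activity measured as NBT reduction by superoxide (Beyer–Fridovich): methionine, NBT, Triton X-100 and riboflavin, with A560 read before and after 10 min of light. Compounds tested at 1–100 μM. Mean of five; IC50 by linear regression from Kc.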

[3] = Selectivity index, ratio of IC50 for african green monkey Vero cells to IC50 for Trypanosoma cruzi IRHOD/VO/2008/SN3 epimastigotes; format: toxicity, cell-based; conditions: Vero cells versus Trypanosoma cruzi epimastigotes, read-out: Ratio IC50
[4] = tested on: Trypanosoma cruzi; assay: as §1, with “5” for “15”, “25” for “40”; format: functional, organism-based; procedure, shortened: as §2
[5] = tested on: Trypanosoma cruzi; assay: Antitrypanosomal activity against Trypanosoma cruzi IRHOD/VO/2008/SN3 metacyclic forms infected in african green monkey Vero cells assessed as inhibition of intracellular amastigotes replication at IC25 level 0.5 to 10 days; format: functional
Procedure, shortened: (§4)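 Vero cells in RPMI infected with metacyclic forms at 10:1. Compounds added at IC25 immediately after infection for 12 h at 37 °C, 5% CO2, then washed off. Cultures grown 10 days with fresh medium every 48 h. Giemsa slides scored for % infected cells and amastigotes per cell (>100 cells); trypomastigotes in medium counted. Mean of four.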

[6] = tested on: Trypanosoma cruzi; assay: Antitrypanosomal activity against Trypanosoma cruzi IRHOD/VO/2008/SN3 metacyclic forms infected in BALB/c mouse model of acute Chagas disease assessed as reduction in parasitemia level at 15 mg/kg/day, ip administered for 5 consecutive days starting on day 7 post infection until day 12 post infection and measured on day 15 post infection relative to untreated control; format: functional; design: scale not given: the % may be the effect or the level left; conditions: route intraperitoneal; procedure, shortened: as §2
[7] = tested on: Trypanosoma cruzi; assay: Effect on glucose metabolism in Trypanosoma cruzi IRHOD/VO/2008/SN3 epimastigotes assessed as excreted ethanol level at IC25 level incubated for 96 hrs at 28 degC by [1H]NMR spectroscopy
[8] = tested on: Trypanosoma cruzi; assay: Induction of ultrastructural modifications in Trypanosoma cruzi Maracay at IC25 level incubated for 96 hrs by transmission electron microscopy; format: functional, organism-based
Procedure, shortened: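 Maracay epimastigotes at 5 × 10^5 cells/mL exposed at IC25 for 96 h. Pellets washed in PBS, fixed in 2% paraformaldehyde/glutaraldehyde in 0.05 M cacodylate (pH 7.4) for 4 h at 4 °C, then examined by TEM.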

[9] = tested on: Trypanosoma cruzi; assay: Antitrypanosomal activity against Trypanosoma cruzi IRHOD/VO/2008/SN3 […] amastigotes infected in african green monkey Vero cells incubated for 72 hrs; format: functional, organism-based; conditions: IRHOD/VO/2008/SN3, Vero
[10] = tested on: Trypanosoma cruzi; assay: (§5) Antitrypanosomal activity against Trypanosoma cruzi IRHOD/VO/2008/SN3 metacyclic forms infected in BALB/c mouse model of chronic Chagas disease subjected to 3 cycles of immunosuppression with 50 mg/kg cyclophosphamide monohydrate for 3 consecutive weeks assessed as change in IgG absorbance level at 15 mg/kg/day, ip administered for 5 consecutive days starting on day 7 post infection until day 12 post infection and measured on day 150 post infection by ELISA; format: functional
Procedure, shortened: (§6)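 Infected, treated mice (ip 5 or 15 mg/kg/day, days 7–12 pi) kept to day 120. Half then given three 4-day cycles of cyclophosphamide at 50 mg/kg with 3-day gaps; the rest left untreated. Serum IgG measured by ELISA on parasite-excreted Fe-SOD antigen: 1:100 serum, anti-IgG peroxidase 1:1000, OPD, A492, in triplicate. Reported as immunosuppressed minus non-immunosuppressed OD.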

[11] = tested on: Trypanosoma cruzi; assay: as §1, with “5” for “15”, “15 to 20” for “40”; format: functional; procedure, shortened: as §2
[12] = tested on: Trypanosoma cruzi; assay: Antitrypanosomal activity against Trypanosoma cruzi IRHOD/VO/2008/SN3 epimastigotes incubated for 72 hrs; conditions: IRHOD/VO/2008/SN3, 72 h
[13] = tested on: Trypanosoma cruzi; assay: as §5, with “parasitemia reactivation” for “change in IgG absorbance”, “infection” for “infection by ELISA”; format: functional
Procedure, shortened: (§7)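 Female BALB/c mice (6–8 wk, 25–30 g), six per group, were infected ip with 5 × 10^5 metacyclic trypomastigotes from infected mouse blood and dosed ip daily on days 7–12 pi. From day 120 pi a subgroup got three 4-day cycles of cyclophosphamide 50 mg/kg, 3 days apart. Parasites were counted by Neubauer chamber the day after cycle three in 5 μL mandibular-vein blood (1:100 PBS). Reactivation was scored against the matching non-immunosuppressed group; three experiments.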

[14] = Selectivity index, ratio of IC50 for african green monkey Vero cells to IC50 for Trypanosoma cruzi IRHOD/VO/2008/SN3 blood trypomastigotes; format: toxicity, cell-based; conditions: Vero cells versus Trypanosoma cruzi blood trypomastigotes, read-out: Ratio IC50
[15] = tested on: Trypanosoma cruzi; assay: Effect on glucose metabolism in Trypanosoma cruzi IRHOD/VO/2008/SN3 epimastigotes assessed as excreted L-lactate level at IC25 level incubated for 96 hrs at 28 degC by [1H]NMR spectroscopy
[16] = tested on: Trypanosoma cruzi; assay: Antitrypanosomal activity against Trypanosoma cruzi IRHOD/VO/2008/SN3 metacyclic forms infected in african green monkey Vero cells assessed as inhibition of trypomastigotes level at IC25 level 0.5 to 10 days; format: functional; procedure, shortened: as §4
[17] = tested on: Trypanosoma cruzi; assay: Effect on glucose metabolism in Trypanosoma cruzi IRHOD/VO/2008/SN3 epimastigotes assessed as excreted L-alanine level at IC25 level incubated for 96 hrs at 28 degC by [1H]NMR spectroscopy
[18] = tested on: Trypanosoma cruzi; assay: as §5, with “at 5” for “at 15”; format: functional; procedure, shortened: as §6
[19] = tested on: Trypanosoma cruzi; assay: Inhibition of Trypanosoma cruzi IRHOD/VO/2008/SN3 epimastigotes Iron superoxide dismutase at 50 uM by spectrophotometry; procedure, shortened: as §3
[20] = tested on: Trypanosoma cruzi; assay: (§8) Toxicity in Trypanosoma cruzi IRHOD/VO/2008/SN3 metacyclic forms infected BALB/c mouse model of acute Chagas disease assessed as mortality incidence at 5 mg/kg/day, ip administered for 5 consecutive days starting on day 7 post infection until day 12 post infection and measured 40 days post infection; format: organism-based; design: route intraperitoneal; conditions: in vivo, 960 h
Procedure, shortened: (§9)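 Female BALB/c mice (6–8 wk, 25–30 g), six per group, were infected ip with 5 × 10^5 metacyclic trypomastigotes from infected mouse blood. Once infection was confirmed, compound was given ip daily on days 7–12 pi. An infected untreated group served as control. Deaths were recorded during treatment, and parasitemia was counted in mandibular-vein blood every 3 days up to day 40 pi.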

[21] = tested on: Trypanosoma cruzi; assay: Antitrypanosomal activity against Trypanosoma cruzi IRHOD/VO/2008/SN3 intracellular amastigotes infected in african green monkey Vero cells incubated for 72 hrs; format: functional, organism-based; conditions: IRHOD/VO/2008/SN3, Vero
Procedure, shortened: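 Vero cells (1 × 10^4/well) grown 2 days on coverslips, then infected with metacyclic forms at 10:1 for 24 h at 37 °C. Extracellular parasites washed off. Compounds at 1–100 μM for 72 h in RPMI with 10% FBS. Amastigotes counted on methanol-fixed, Giemsa-stained slides against untreated cultures. Mean of four determinations; IC50.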

[22] = tested on: Trypanosoma cruzi; assay: Antitrypanosomal activity against Trypanosoma cruzi IRHOD/VO/2008/SN3 isolated from mouse blood trypomastigotes incubated for 24 hrs; format: functional, organism-based; conditions: IRHOD/VO/2008/SN3, Blood
Procedure, shortened: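 Blood from BALB/c mice 7 days post-infection, drawn by cardiac puncture into 3.8% citrate (7:3). Compounds in PBS at 10, 25 and 50 μM final, mixed with infected blood (~1 × 10^6 parasites/mL). Shaken 10 min at room temperature, held 24 h at 4 °C. Parasites counted at 1:100 dilution against a PBS control.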

[23] = Selectivity index, ratio of IC50 for african green monkey Vero cells to IC50 for Trypanosoma cruzi IRHOD/VO/2008/SN3 axenic amastigotes; format: toxicity, cell-based; conditions: Vero cells versus Trypanosoma cruzi axenic amastigotes, read-out: Ratio IC50
[24] = tested on: Trypanosoma cruzi; assay: Effect on glucose metabolism in Trypanosoma cruzi IRHOD/VO/2008/SN3 epimastigotes assessed as excreted acetate level at IC25 level incubated for 96 hrs at 28 degC by [1H]NMR spectroscopy
[25] = tested on: Trypanosoma cruzi; assay: Antitrypanosomal activity against Trypanosoma cruzi IRHOD/VO/2008/SN3 metacyclic forms infected in african green monkey Vero cells assessed as inhibition of infection rate at IC25 level 0.5 to 10 days; format: functional; procedure, shortened: as §4
[26] = Selectivity index, ratio of IC50 for african green monkey Vero cells to IC50 for Trypanosoma cruzi IRHOD/VO/2008/SN3 intracellular amastigotes; format: toxicity, cell-based; conditions: read-out: Ratio IC50
[27] = target: Superoxide dismutase [Cu-Zn] (Homo sapiens, UniProt P00441); assay: Inhibition of SOD1 in human erythrocytes by spectrophotometry; format: cell-based; procedure, shortened: as §3
Sequence of Superoxide dismutase [Cu-Zn] (P00441 whole entry): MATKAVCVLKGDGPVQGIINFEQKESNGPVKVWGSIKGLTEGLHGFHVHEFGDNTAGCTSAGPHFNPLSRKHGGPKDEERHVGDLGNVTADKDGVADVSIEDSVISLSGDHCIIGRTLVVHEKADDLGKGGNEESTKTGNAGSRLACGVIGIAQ

[28] = Toxicity against african green monkey Vero cells; format: cell-based, Chlorocebus sabaeus
[29] = Selectivity index, ratio of IC50 for SOD1 in human erythrocytes to IC50 for Trypanosoma cruzi IRHOD/VO/2008/SN3 epimastigotes Iron superoxide dismutase; format: cell-based
[30] = tested on: Trypanosoma cruzi; assay: Effect on glucose metabolism in Trypanosoma cruzi IRHOD/VO/2008/SN3 epimastigotes assessed as excreted succinate level at IC25 level incubated for 96 hrs at 28 degC by [1H]NMR spectroscopy
[31] = tested on: Trypanosoma cruzi; assay: as §5, with “as parasitemia reactivation” for “as change in IgG absorbance”, “at 5” for “at 15”, “infection” for “infection by ELISA”; format: functional; procedure, shortened: as §7
[32] = as §8; format: organism-based; design: route intraperitoneal; conditions: BALB/c, in vivo, read-out: Activity; procedure, shortened: as §9
[33] = tested on: Trypanosoma cruzi; assay: as §1, with “5” for “15”; format: functional; design: scale not given: the % may be the effect or the level left; conditions: route intraperitoneal; procedure, shortened: as §2

Row | Structure (SMILES) | IC50 [2] | selectivity ratio [3] | inhibition (INH) [5] | Activity [7] | Activity [8] | IC50 [9] | IC50 [12] | selectivity ratio [14] | Activity [15] | inhibition (INH) [16] | Activity [17] | IC50 [21] | IC50 [22] | selectivity ratio [23] | Activity [24] | inhibition (INH) [25] | selectivity ratio [26] | IC50 [27] | IC50 [28] | Ratio IC50 [29] | other results
1 | Clc1nnc(NCCCn2ccnc2)c2ccccc12 | 14.4 µM | 49.6 | 55.8% | -16% | Active | 10.6 µM | 8.8 µM | 42.8 | -38% | 73.9% | -27% | 8.9 µM | 10.2 µM | 41.2 | -54% | 80.3% | 49.1 | 83.1 µM | 437 µM | 5.8 | Activity [1]: 61%; Activity [4]: Active; Activity [6]: 64%; deltaA [10]: 0.0096; Activity [11]: Active; Activity [13]: 8%; deltaA [18]: 0.0143; inhibition [19]: 100%; Activity [20]: Non-toxic; Activity [30]: inactive; Activity [31]: 21%
2 | c1ccc2c(NCCc3c[nH]cn3)nnc(NCCc3c[nH]cn3)c2c1 | 48 µM | – | 48.7% | inactive | Active | 15.2 µM | 13 µM | – | -15% | 63.8% | inactive | 18.1 µM | 22.5 µM | – | -10% | 65.1% | – | – | – | 2.6 | Activity [30]: inactive
3 | O=C(Cn1ccnc1[N+](=O)[O-])NCc1ccccc1 [BENZNIDAZOLE] | – | – | 12.5% | – | – | 18.9 µM | 15.9 µM | – | – | 41.6% | – | – | 16.4 µM | – | – | 39.4% | – | – | – | – | Activity [4]: Active; Activity ([11]; route intraperitoneal): 15.3%; mortality at 960 h [32]: 20%; Activity [33]: 16.7%; Activity [31]: 36%
4 | c1ccc2c(NCCCn3ccnc3)nnc(NCCCn3ccnc3)c2c1 | 41.7 µM | 17.3 | 41.1% | inactive | Active | 12.4 µM | 17.4 µM | 17.8 | -24% | 57.8% | inactive | 16.6 µM | 16.9 µM | 24.2 | -21% | 51.5% | 18.2 | 66 µM | 302 µM | 1.6 | Activity [30]: inactive
5 | Clc1nnc(NCCc2c[nH]cn2)c2ccccc12 | 12.9 µM | 49.1 | 62.9% | -12% | Active | 10.1 µM | 8.7 µM | 46.5 | -33% | 85.1% | -13% | 9.4 µM | 9.2 µM | 42.3 | -21% | 83.9% | 45.5 | 71.5 µM | 427 µM | 5.5 | Activity [1]: 74%; Activity [4]: Active; Activity [6]: 59%; deltaA [10]: 0.0067; Activity [11]: Active; Activity [13]: 4%; deltaA [18]: 0.0103; inhibition [19]: 100%; Activity [20]: Non-toxic; Activity [30]: inactive; Activity [31]: 9%
6 | c1ccc2c(NCCc3cnc[nH]3)nnc(NCCc3cnc[nH]3)c2c1 | – | 24.9 | – | – | – | – | – | 14.4 | – | – | – | – | – | 21.3 | – | – | 17.9 | 125 µM | 324 µM | – | –
